Assay outcomes as filed in PubChem.
TMEM16A act = activators or potentiators of mouse TMEM16A chloride channel; HEK293 TMEM16A/YFP-H148Q/I152L, iodide quench fluorescence; hits give low values; 340,000 compounds, 0.3% hits; B-score at 10 µM; AID 623877; Q8BHY3;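 active = fluorescence-ratio B-score plate-corrected deviation score at least 3 library SD below zero, with starting fluorescence score within 5 deviations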;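 note: channel opened by trigger with iodide after compound preincubation; score built on the fluorescence ratio of max minus min over baseline; more negative score means more quench and so TMEM16A activation or potentiation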
CHOP inh = CHOP inhibition in unfolded protein response; inhibition, % at 10 µM; 220,000 compounds, 3.8% hits; CHO-K1 CHOP-promoter luciferase, tunicamycin-induced, 15-18 h;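 active = compounds that reduced the stress-induced luciferase reporter signal by more than about 70% of percent inhibition, limit read from the data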
CHOP UPR activ = apoptotic UPR (CHOP) activation. CHO-CHOP luciferase reporter, luminescence; percent of tunicamycin response over DMSO baseline. activation, % at 10 µM. 330,000 compounds, 0.34% hits. AID 449763;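 active = at 10 µM dose, activation of 40% or more, normalized to positive control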
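Test system: CHO-CHOP cells, stable luciferase reporter of PERK-eIF2a-CHOP signalling | Quantity: 500 CHO-CHOP cells per well | Buffer or medium: F12 plus 10% serum | Compound dosing: 10 µM single point, 0.5% DMSO | Schedule: 6 h compound treatment, 37 °C | Signal: Luciferase luminescence | Control set: Tunicamycin high control, DMSO low control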
XBP1 UPR activ = adaptive UPR (XBP1) activation; CHO-XBP1 luciferase reporter, IRE1-XBP1 UPR activation, luminescence; percent of tunicamycin response, DMSO as zero; activation, % at 20 µM; 330,000 compounds, 0.33% hits;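 active = versus positive control, 20 µM dose yields 30% or more activation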
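Assay system: CHO-XBP1 luciferase reporter cells; Schedule: 6 h treatment, 37 °C; Detection: glow luminescence from Steady-Glo reagent; Benchmarks: high control tunicamycin 10 µg/mL final, low control DMSO vehicle only.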
Hep lipid drop = hepatic lipid droplet formation modulation | AML12 mouse hepatocytes, oleate lipid droplets, BODIPY imaging | inhibition, % at 6.5 µM | 240,000 compounds, 0.4% hits;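 active = lipid droplet intensity inhibited by at least 50%, with more than 500 cells counted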
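Material – mouse AML12 hepatocyte cell line, fixed after treatment · Compound dosing – one dose, 6.5 µM compound · Times – compound with oleate, overnight · Measured by – Image-based BODIPY and DAPI two-channel analysis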
ANO1 block = blocks the mouse calcium-activated chloride channel TMEM16A; AID 588511; normalized B-score (activity score, 25-100; higher = stronger inhibition) at 10 µM; 310,000 compounds, 1.2% hits; HEK293 TMEM16A/YFP iodide influx fluorescence, ionomycin; Q8BHY3;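 active = ratio plate-corrected score three or more library SD toward inhibition, starting fluorescence score within five deviations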;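 note: score derived from kinetic fluorescence span divided by baseline fluorescence per well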
A number is an active result; 0 = inactive; - = not tested or not shown. Shown are actives, neighbours in structure and some others; about 4.2% of the full set was active somewhere.

SMILES | TMEM16A act | CHOP inh | CHOP UPR activ | XBP1 UPR activ | Hep lipid drop | ANO1 block
COc1ccccc1CC(Cc1nc2ccccc2[nH]1)c1nc2ccccc2[nH]1 (stereo not given) | 0 | 0 | 0 | 0 | 0 | 0
CCOC(=O)/C(=N\Nc1ccc(Cl)cc1)c1csc(Nc2ccccc2)n1 | 0 | 0 | 0 | 0 | 0 | 100
Cc1cc(CSc2ccccc2)ccc1NC(=O)c1ccc(Br)cc1 | 0 | 96 | 0 | 0 | 0 | 0
CCOC(=O)c1cc2c(C)n(-c3ccc(C)cc3)c(C)c2ccc1=O | 0 | 0 | 0 | 0 | - | 100
COc1cccc(C(=O)Nc2ccc(S(=O)(=O)Nc3cc(C)nc(C)n3)cc2)c1 | 0 | 0 | 0 | 0 | 0 | 0
COC(=O)c1ccc(CN(c2ccc(C(=O)O)c(O)c2)S(=O)(=O)c2ccc(Cl)c([N+](=O)[O-])c2)cc1 | 0 | - | - | - | 0 | 100
CN(C1CCCCC1)S(=O)(=O)c1cn(C)c(=O)n(C)c1=O | 0 | - | 0 | 0 | - | -
CC1=NN(c2nc(-c3ccc(C)cc3)cs2)C(=O)C1N=Nc1cccc(O)c1 (stereo not given) | 0 | 0 | 0 | 0 | 0 | 0
Cc1nc2ccc(NC(=O)[C@H](C)N3C(=O)C4CC=CCC4C3=O)cc2s1 (stereo not given in full) | 0 | - | 0 | 0 | - | -
O=C1/C(=C/C=C/c2ccccc2)Oc2c1ccc(O)c2CN1CCN(CCO)CC1 | 0 | 0 | 0 | 0 | 0 | 0
O=C1CC(N2CCC(c3nc4ccccc4o3)CC2)C(=O)N1c1ccc(Cl)c(C(F)(F)F)c1 (stereo not given) | 0 | 86 | 0 | 0 | 0 | 0
NC(=O)CC(NC(=O)Cc1ccc(Br)cc1)c1ccc(NCc2ccc(F)c(F)c2)c([N+](=O)[O-])c1 (stereo not given) | 0 | 76 | 0 | 0 | 0 | 0
O=C(CCC(=O)N1CCOc2ccccc21)NCCc1ccccc1 | 0 | - | 0 | 0 | 0 | 0
CCOC(=O)CN1CC23C=CC(O2)C(C(=O)NCCc2ccccc2)C3C1=O (stereo not given) | -11 | 0 | 0 | 0 | - | 0
CC1C(=O)Nc2ccccc2N1C(=O)c1ccc(F)cc1 (stereo not given) | 0 | - | 0 | 0 | 0 | 0
NNC(=O)Nc1cccc(C(F)(F)F)c1 | 0 | 0 | 0 | 0 | 0 | 0
CCOc1ccc(/C=C2\SC(=S)N(CCC(=O)O)C2=O)cc1 | 0 | 84.0 | 0 | 0 | 0 | 0
COc1cccc2sc(Nc3nnc(-c4ccccc4Cl)o3)nc12 | 0 | - | 0 | 0 | 0 | 0
CCOC(=O)c1c(NC(=O)C2=C(C)NC(=S)NC2c2ccc(F)cc2)sc(C)c1C (stereo not given) | 0 | 0 | 0 | 0 | 0 | 0
Cc1ccc2nc(/C(C#N)=C\c3ccc(N4CCCCC4)c([N+](=O)[O-])c3)[nH]c2c1 | 0 | 79.0 | 0 | 0 | 0 | 0
OCCNC(=S)Nc1cc(Cl)cc(Cl)c1 | 0 | 0 | 0 | 0 | 0 | 0
COC(=O)COc1ccc(C(C2C(=O)CC(C)(C)CC2=O)C2C(=O)CC(C)(C)CC2=O)cc1 | - | - | 0 | 0 | 0 | 0
c1ccc(-c2cc(N3CCOCC3)nc(-c3ccccc3)n2)cc1 | 0 | 89 | 0 | 0 | - | 0
Cc1cc(OC(C)C(=O)NCCc2c[nH]c3ccccc23)c2c(C)cc(=O)oc2c1 (stereo not given) | -10 | - | 0 | 0 | 0 | 0
COc1ccc(C(=O)NNC(=O)C(=O)Nc2cccc3ccccc23)cc1 | 0 | - | 0 | 0 | 0 | 0
SMILES | TMEM16A act | CHOP inh | CHOP UPR activ | XBP1 UPR activ | Hep lipid drop | ANO1 block
COc1cc(CN2CCN(c3cccc(C)c3C)CC2)cc(Br)c1O | 0 | 90.6 | 0 | 0 | - | 0
Clc1cnc2nc(SC/C=C/c3ccccc3)[nH]c2c1 | 0 | 0 | 0 | 0 | 0 | 0
Fc1cccc(NC(=S)NCc2ccc(Cl)cc2)c1 | 0 | 0 | 0 | 0 | 0 | 0
COc1ccc(/C=C2/SC(=S)N(CCCC(=O)Nc3ccc(O)cc3)C2=O)cc1OC | 0 | - | 0 | 0 | 0 | 0
O=C(Nc1ccccc1C(=O)N1CCCCC1)c1cc(F)c(F)cc1Cl | 0 | - | 0 | 0 | 0 | 0
CSc1nc(Cl)c(Cc2ccc(OC(C)C)cc2)c(N(C)C)n1 | 0 | 0 | 0 | 0 | 0 | 0
Cc1ccc(SCc2nc3ccccc3n2CC(=O)Nc2c(C)cccc2C)cc1 | 0 | 90 | 0 | 0 | - | 0
Cn1cc(Cl)c(C(=O)Nc2cccc(Cl)c2Cl)n1 | 0 | 75 | 0 | 0 | 0 | 0
CN(C)S(=O)(=O)Oc1cccc(C(=O)Nc2ccc(Cl)cc2)c1 | 0 | 0 | 0 | 0 | - | 100
CC1=[N+](C)c2c(ccc3cccnc23)C1(C)C | 0 | 75 | - | - | 0 | -
C=C(C)COc1ccc(-c2[nH]ncc2-c2ccc(OC)cc2)c(O)c1 | 0 | 0 | 0 | 0 | 0 | 0
O=C(Nc1ccc(Cl)c(Cl)c1)Nc1nnc(CSc2ccccc2)s1 | 0 | 77.0 | 0 | 0 | 0 | 0
CCCn1c(C)nc2c(c1=O)c1nc3ccccc3nc1n2CCC1=CCCCC1 | 0 | 89 | 0 | 0 | - | 0
O=c1/c(=C\c2ccc(O)cc2)sc2nc(-c3ccccc3)c(-c3ccccc3)n12 | 0 | 91 | 0 | 0 | 0 | 0
Nc1nc(CN2CCN(c3ccccc3)CC2)nc(N2CCCc3ccccc32)n1 | 0 | 0 | 0 | 0 | - | 0
CC(=O)NC(CC(=O)N(C)C1CCCCC1)c1ccccc1 (stereo not given) | 0 | - | 0 | 0 | 0 | 0
CC1C(=O)Nc2ccc(S(=O)(=O)N3CCN(c4cccc(C(F)(F)F)c4)CC3)cc2NC1=O (stereo not given) | 0 | - | 0 | 0 | 0 | 0
O=C(NOCc1ccccc1)c1ccccc1 | 0 | - | 0 | 0 | - | 0
CN(C(=O)CN1C(=O)/C(=C/c2ccccc2Cl)SC1=S)C1CCS(=O)(=O)C1 (stereo not given) | 0 | - | 0 | 0 | 0 | 0
COc1cc(OC)cc(C(=O)OCc2cc3ccccc3[nH]c2=O)c1 | 0 | 85 | 0 | 0 | - | 0
O=C(COc1cccc2ccccc12)N/N=C/c1ccccc1OCc1ccc(C(=O)O)cc1 | 0 | 0 | 0 | 0 | 0 | 100
O=C(O)/C=C/c1ccc([N+](=O)[O-])o1 | 0 | 0 | 0 | 0 | 0 | 0
Cc1ccc2c(c1)N=C(c1ccc(Cl)cc1)CO2 | 0 | 71 | 0 | 0 | 0 | 0
CC(C)CN(CC(C)C)CC(O)COc1ccccc1Br (stereo not given) | 0 | 84.7 | 0 | 0 | 0 | 0
CC(C)(C)C(=O)COC(=O)c1cccc(NC(=O)c2ccco2)c1 | 0 | 72 | 0 | 0 | - | 0
COc1ccc(C(=O)C2CCCN(Cc3ccc4nonc4c3)C2)cc1F (stereo not given) | 0 | 0 | 0 | 0 | 0 | 25
